Measured values taken from ChEMBL document CHEMBL1138564, “Microwave-induced synthesis and anti-microbial activities of 7,10,11,12-tetrahydrobenzo[c]acridin-8(9H)-one derivatives” (2009).
Values after ≈ are worked out from the molar mass of the structure shown. Active and inactive are the calls of the source. No cut-off for these calls is given here.

Columns and labels:
[1] = test system: Aspergillus parasiticus; assay: Antimicrobial activity against Aspergillus parasiticus NCIM 904 after 72 hrs by serial dilution method; format: functional; settings: NCIM 904, 72 h
Outline: (§1)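 MIC by broth dilution in Sabouraud's dextrose broth, only for fungi sensitive in disc diffusion. Two-fold serial dilutions of compounds are made in 1 ml broth per tube, range 3.9 to 1000. Inoculated tubes are incubated at 27 °C for 72 h.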

[2] = test system: Aspergillus flavus; assay: Antimicrobial activity against Aspergillus flavus NCIM 902 after 72 hrs by serial dilution method; format: functional; settings: NCIM 535, 72 h, in the assay text read “NCIM 535” for “NCIM 902”; outline: as §1
[3] = test system: Pseudomonas aeruginosa; assay: Antimicrobial activity against Pseudomonas aeruginosa NCIM 2200 at 500 ug/disk after 24 hrs by disk diffusion method; format: functional
Outline: (§2)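 Disc diffusion. 100 µl of bacterial suspension at 10⁸ CFU/ml was spread on Mueller–Hinton agar. Discs loaded with test compound dissolved in DMSO were placed on the lawn, with a DMSO-only disc as negative control. Plates were incubated at 37 °C for 24 h, and the inhibition zone diameter was measured.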

[4] = test system: Aliivibrio fischeri; assay: Antimicrobial activity against Vibrio fischeri NCIM 2154 after 24 hrs by serial dilution method; format: functional; settings: NCIM 2154, 24 h
[5] = test system: Penicillium chrysogenum; assay: Antimicrobial activity against Penicillium chrysogenum NCIM 707 at 500 ug/disk after 72 hrs by disk diffusion method; format: functional
Outline: (§3)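 Disc diffusion on Sabouraud's dextrose agar. 100 µl of fungal suspension at 10⁶ CFU/ml is spread on the plate. Discs carry test compounds at two loadings in DMSO; DMSO alone is the negative control. Clotrimazole disc is the positive reference. Plates are incubated at 27 °C for 72 h, and the zone of inhibition diameter is measured.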

[6] = test system: Proteus vulgaris; assay: Antimicrobial activity against Proteus vulgaris NCIM 2027 at 1000 ug/disk after 24 hrs by disk diffusion method; format: functional; settings: NCIM 2027, 24 h, read-out: DIZ
Outline: (§4)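 Disc diffusion on Mueller–Hinton agar. 100 µl of bacterial suspension at 10⁸ CFU/ml is spread on the plate. Discs carry test compounds at two loadings, dissolved in DMSO; DMSO alone serves as negative control. Ofloxacin disc is the positive reference. Plates are incubated at 37 °C for 24 h, and the inhibition zone diameter is measured.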

[7] = test system: Bacillus subtilis; assay: Antimicrobial activity against Bacillus subtilis NCIM 2063 at 500 ug/disk after 24 hrs by disk diffusion method; format: functional; settings: NCIM 2063, 24 h, read-out: DIZ; outline: as §4
[8] = test system: Klebsiella aerogenes; assay: Antimicrobial activity against Klebsiella aerogenes NCIM 2239 at 1000 ug/disk after 24 hrs by disk diffusion method; format: functional; settings: NCIM 2239, 24 h, read-out: DIZ; outline: as §4
[9] = test system: Salmonella typhimurium; assay: Antimicrobial activity against Salmonella Typhimurium NCIM 2501 at 1000 ug/disk after 24 hrs by disk diffusion method; format: functional, Salmonella enterica subsp. enterica serovar Typhimurium; settings: Salmonella enterica, NCIM 2501, 24 h; read-out: DIZ; outline: as §2
[10] = test system: Aliivibrio fischeri; assay: Antimicrobial activity against Vibrio fischeri NCIM 2154 at 500 ug/disk after 24 hrs by disk diffusion method; format: functional; settings: NCIM 2154, 24 h, read-out: DIZ; outline: as §2
[11] = test system: Escherichia coli; assay: Antimicrobial activity against Escherichia coli NCIM 2065 after 24 hrs by serial dilution method; format: functional; settings: NCIM 2065, 24 h
Outline: (§5)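 Broth dilution MIC in nutrient broth, run only for organisms found sensitive in disc diffusion. Compounds are two-fold serially diluted in 1 ml sterile broth per tube, spanning 3.9 to 1000. Inoculated tubes are incubated at 37 °C for 24 h.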

[12] = test system: Bacillus cereus; assay: Antimicrobial activity against Bacillus cereus NCIM 2155 at 1000 ug/disk after 24 hrs by disk diffusion method; format: functional; outline: as §4
[13] = test system: Aspergillus flavus; assay: Antimicrobial activity against Aspergillus flavus NCIM 902 at 1000 ug/disk after 72 hrs by disk diffusion method; format: functional; settings: NCIM 902, 72 h, read-out: DIZ; outline: as §3
[14] = test system: Penicillium chrysogenum; assay: Antimicrobial activity against Penicillium chrysogenum NCIM 707 at 1000 ug/disk after 72 hrs by disk diffusion method; format: functional; outline: as §3
[15] = test system: Aspergillus fumigatus; assay: Antimicrobial activity against Aspergillus fumigatus NCIM 902 at 1000 ug/disk after 72 hrs by disk diffusion method; format: functional; outline: as §3
[16] = test system: Rhodococcus corynebacterioides; assay: Antimicrobial activity against Corynebacterium rubrum NCIM 2252 at 1000 ug/disk after 24 hrs by disk diffusion method; format: functional; settings: Rhodococcoides corynebacterioides, NCIM 2252, 24 h; read-out: DIZ; outline: as §4
[17] = test system: Rhodotorula mucilaginosa; assay: Antimicrobial activity against Rhodotorula rubra NCIM 3174 after 72 hrs by serial dilution method; format: functional; settings: NCIM 3174, 72 h
Outline: (§6)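 MIC by broth dilution in Sabouraud's dextrose broth, run only on fungi found sensitive in the disc assay. Twofold serial dilutions were made in 1 ml broth per tube, covering 3.9 to 1000. Inoculated tubes were incubated at 27 °C for 72 h.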

[18] = test system: Aspergillus parasiticus; assay: Antimicrobial activity against Aspergillus parasiticus NCIM 904 at 500 ug/disk after 72 hrs by disk diffusion method; format: functional; settings: NCIM 904, 72 h, read-out: DIZ; outline: as §3
[19] = test system: Staphylococcus; assay: Antimicrobial activity against Staphylococcus albus NCIM 2178 at 500 ug/disk after 24 hrs by disk diffusion method; format: functional; settings: NCIM 2178, 24 h, read-out: DIZ; outline: as §2
[20] = test system: Escherichia coli; assay: Antimicrobial activity against Escherichia coli NCIM 2065 at 500 ug/disk after 24 hrs by disk diffusion method; format: functional; settings: NCIM 2065, 24 h, read-out: DIZ; outline: as §4
[21] = test system: Bacillus subtilis; assay: Antimicrobial activity against Bacillus subtilis NCIM 2063 at 1000 ug/disk after 24 hrs by disk diffusion method; format: functional; settings: NCIM 2063, 24 h, read-out: DIZ; outline: as §4
[22] = test system: Klebsiella aerogenes; assay: Antimicrobial activity against Klebsiella aerogenes NCIM 2239 at 500 ug/disk after 24 hrs by disk diffusion method; format: functional; settings: NCIM 2239, 24 h, read-out: DIZ; outline: as §4
[23] = test system: Trichoderma viride; assay: Antimicrobial activity against Trichoderma viride NCIM 1195 after 72 hrs by serial dilution method; format: functional; settings: NCIM 1195, 72 h; outline: as §6
[24] = test system: Proteus vulgaris; assay: Antimicrobial activity against Proteus vulgaris NCIM 2027 at 500 ug/disk after 24 hrs by disk diffusion method; format: functional; settings: NCIM 2027, 24 h, read-out: DIZ; outline: as §4
[25] = test system: Bacillus subtilis; assay: Antimicrobial activity against Bacillus subtilis NCIM 2063 after 24 hrs by serial dilution method; format: functional; settings: NCIM 2063, 24 h; outline: as §5
[26] = test system: Trichoderma viride; assay: Antimicrobial activity against Trichoderma viride NCIM 1195 at 500 ug/disk after 72 hrs by disk diffusion method; format: functional; settings: NCIM 1195, 72 h, read-out: DIZ
Outline: (§7)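 Fungal disc diffusion. 100 µl of suspension at 10⁶ CFU/ml was spread on Sabouraud's dextrose agar. Discs carrying test compound in DMSO were applied, with a DMSO-only disc as negative control. Plates were incubated at 27 °C for 72 h, and the zone of inhibition diameter was measured.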

[27] = test system: Rhodotorula mucilaginosa; assay: Antimicrobial activity against Rhodotorula rubra NCIM 3174 at 500 ug/disk after 72 hrs by disk diffusion method; format: functional; settings: NCIM 3174, 72 h, read-out: DIZ; outline: as §7
[28] = test system: Trichoderma viride; assay: Antimicrobial activity against Trichoderma viride NCIM 1195 at 1000 ug/disk after 72 hrs by disk diffusion method; format: functional; settings: NCIM 1195, 72 h, read-out: DIZ; outline: as §7
[29] = test system: Escherichia coli; assay: Antimicrobial activity against Escherichia coli NCIM 2065 at 1000 ug/disk after 24 hrs by disk diffusion method; format: functional; settings: NCIM 2065, 24 h, read-out: DIZ; outline: as §4
[30] = test system: Aspergillus fumigatus; assay: Antimicrobial activity against Aspergillus fumigatus NCIM 902 at 500 ug/disk after 72 hrs by disk diffusion method; format: functional; outline: as §3
[31] = test system: Rhodococcus corynebacterioides; assay: Antimicrobial activity against Corynebacterium rubrum NCIM 2252 at 500 ug/disk after 24 hrs by disk diffusion method; format: functional; settings: Rhodococcoides corynebacterioides, NCIM 2252, 24 h; read-out: DIZ; outline: as §4
[32] = test system: Rhodotorula mucilaginosa; assay: Antimicrobial activity against Rhodotorula rubra NCIM 3174 at 1000 ug/disk after 72 hrs by disk diffusion method; format: functional; settings: NCIM 3174, 72 h, read-out: DIZ; outline: as §7

Row | MIC [1] [µg/mL] | MIC [2] [µg/mL] | MIC [11] [µg/mL] | MIC [17] [µg/mL] | MIC [23] [µg/mL] | MIC [25] [µg/mL] | SMILES | MIC [4] [µg/mL] | zone of inhibition at 1000 µg/disc [6] [mm] | zone of inhibition at 500 µg/disc [7] [mm] | zone of inhibition at 1000 µg/disc [8] [mm] | zone of inhibition at 1000 µg/disc [9] [mm] | zone of inhibition at 500 µg/disc [10] [mm] | zone of inhibition at 1000 µg/disc [13] [mm] | zone of inhibition at 1000 µg/disc [16] [mm] | zone of inhibition at 500 µg/disc [18] [mm] | zone of inhibition at 500 µg/disc [19] [mm] | zone of inhibition at 500 µg/disc [20] [mm] | zone of inhibition at 1000 µg/disc [21] [mm] | zone of inhibition at 500 µg/disc [22] [mm] | zone of inhibition at 500 µg/disc [24] [mm] | further results
1 | 15.6 (≈ 45.7 µM) | 125 (≈ 366 µM) | 125 (≈ 366 µM) | 7.8 (≈ 22.8 µM) | 31.2 (≈ 91.4 µM) | 31.2 (≈ 91.4 µM) | O=C1CCCC2=C1C(c1ccc(O)cc1)c1ccc3ccccc3c1N2 (centres undefined) | 125 (≈ 366 µM) | 9 | 9 | 10 | 9 | 7 | 8 | 9 | 12 | 8 | 7 | 11 | 7 | 7 | zone of inhibition at 500 µg/disc ([3]; NCIM 2200, 24 h, read-out: DIZ): 7 mm; zone of inhibition at 500 µg/disc ([5]; NCIM 707, 72 h, read-out: DIZ): 9 mm; diameter of the inhibition zone (DIZ) [12]: inactive; zone of inhibition at 1000 µg/disc ([14]; NCIM 707, 72 h, read-out: DIZ): 10 mm; diameter of the inhibition zone (DIZ) [15]: inactive; zone of inhibition at 500 µg/disc [26]: 10 mm; zone of inhibition at 500 µg/disc [27]: 12 mm; zone of inhibition at 1000 µg/disc [28]: 11 mm; zone of inhibition at 1000 µg/disc [29]: 9 mm; diameter of the inhibition zone (DIZ) [30]: inactive; zone of inhibition at 500 µg/disc [31]: 7 mm; zone of inhibition at 1000 µg/disc [32]: 14 mm
2 | 15.6 (≈ 42.1 µM) | 31.2 (≈ 84.2 µM) | 31.2 (≈ 84.2 µM) | 3.9 (≈ 10.5 µM) | 62.5 (≈ 169 µM) | 31.2 (≈ 84.2 µM) | O=C1CCCC2=C1C(c1cccc([N+](=O)[O-])c1)c1ccc3ccccc3c1N2 (centres undefined) | 125 (≈ 337 µM) | 9 | 10 | 9 | 10 | 7 | 12 | 8 | 11 | 8 | 9 | 12 | 7 | 7 | diameter of the inhibition zone (DIZ) [3]: inactive; diameter of the inhibition zone (DIZ) [5]: inactive; zone of inhibition at 1000 µg/disc ([12]; NCIM 2155, 24 h, read-out: DIZ): 10 mm; diameter of the inhibition zone (DIZ) [14]: inactive; zone of inhibition at 1000 µg/disc ([15]; NCIM 902, 72 h, read-out: DIZ): 9 mm; zone of inhibition at 500 µg/disc [26]: 9 mm; zone of inhibition at 500 µg/disc [27]: 10 mm; zone of inhibition at 1000 µg/disc [28]: 10 mm; zone of inhibition at 1000 µg/disc [29]: 12 mm; diameter of the inhibition zone (DIZ) [30]: inactive; zone of inhibition at 500 µg/disc [31]: 7 mm; zone of inhibition at 1000 µg/disc [32]: 14 mm
